From ChEMBL document CHEMBL1152812, “Novel trans-2-aryl-cyclopropylamine analogues as potent and selective dipeptidyl peptidase IV inhibitors” (Bioorg Med Chem, 2009)
Active and inactive are the calls of the source. No cut-off for these calls is given here.

Experiments:
[1] = Half life in rat at 25 mg/kg, po; type: ADME, organism-based; design: dose 25 mg/kg, route oral; settings: in vivo
Summary of the method: (§1)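 Rat pharmacokinetics after dosing at 5 mg/kg iv and 25 mg/kg po. Parameters derived: plasma clearance, oral Cmax, oral half-life, dose-normalised oral AUC and oral bioavailability (F).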

Dipeptidyl peptidase 2 = Dipeptidyl peptidase 2 (Homo sapiens, UniProt Q9UHL4); test: Inhibition of human DPP2
[2] = Plasma clearance in rat at 5 mg/kg, iv or 25 mg/kg, po; type: ADME, organism-based; summary of the method: as §1
Dipeptidyl peptidase 8 [3] = target: T1, Dipeptidyl peptidase 8 (Homo sapiens, UniProt Q6V1X1); test: Inhibition of human DPP8
Target sequence in this assay (Q6V1X1 whole entry): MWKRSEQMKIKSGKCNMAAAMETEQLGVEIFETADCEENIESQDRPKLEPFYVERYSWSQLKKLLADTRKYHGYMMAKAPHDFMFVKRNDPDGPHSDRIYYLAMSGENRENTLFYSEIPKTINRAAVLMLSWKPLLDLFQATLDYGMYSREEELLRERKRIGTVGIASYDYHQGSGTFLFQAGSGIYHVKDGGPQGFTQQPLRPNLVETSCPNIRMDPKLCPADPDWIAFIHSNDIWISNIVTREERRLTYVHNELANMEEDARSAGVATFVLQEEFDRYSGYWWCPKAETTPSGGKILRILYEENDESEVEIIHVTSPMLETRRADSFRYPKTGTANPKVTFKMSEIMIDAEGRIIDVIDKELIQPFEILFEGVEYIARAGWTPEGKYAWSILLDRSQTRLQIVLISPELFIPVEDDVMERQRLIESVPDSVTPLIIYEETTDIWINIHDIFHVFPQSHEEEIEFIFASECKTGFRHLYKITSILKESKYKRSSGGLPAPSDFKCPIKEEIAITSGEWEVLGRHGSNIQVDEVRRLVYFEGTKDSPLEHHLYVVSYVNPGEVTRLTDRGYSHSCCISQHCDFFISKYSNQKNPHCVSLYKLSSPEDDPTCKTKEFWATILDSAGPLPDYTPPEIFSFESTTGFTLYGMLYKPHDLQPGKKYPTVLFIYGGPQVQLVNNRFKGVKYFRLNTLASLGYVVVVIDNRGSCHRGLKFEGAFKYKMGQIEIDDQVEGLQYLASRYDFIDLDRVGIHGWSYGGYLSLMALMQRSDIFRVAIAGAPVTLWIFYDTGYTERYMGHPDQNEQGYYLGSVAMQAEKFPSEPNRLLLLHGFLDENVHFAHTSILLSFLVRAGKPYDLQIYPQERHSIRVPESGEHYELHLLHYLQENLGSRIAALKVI

[4] = Oral bioavailability in rat at 25 mg/kg, po; type: ADME, organism-based; settings: in vivo; summary of the method: as §1
[5] = Cmax in rat at 25 mg/kg, po; type: ADME, organism-based; design: dose 25 mg/kg, route oral; settings: in vivo; summary of the method: as §1
Prolyl endopeptidase FAP = target: T2, Prolyl endopeptidase FAP (Homo sapiens, UniProt Q12884); test: Inhibition of human FAP
T2 sequence (Q12884 whole entry): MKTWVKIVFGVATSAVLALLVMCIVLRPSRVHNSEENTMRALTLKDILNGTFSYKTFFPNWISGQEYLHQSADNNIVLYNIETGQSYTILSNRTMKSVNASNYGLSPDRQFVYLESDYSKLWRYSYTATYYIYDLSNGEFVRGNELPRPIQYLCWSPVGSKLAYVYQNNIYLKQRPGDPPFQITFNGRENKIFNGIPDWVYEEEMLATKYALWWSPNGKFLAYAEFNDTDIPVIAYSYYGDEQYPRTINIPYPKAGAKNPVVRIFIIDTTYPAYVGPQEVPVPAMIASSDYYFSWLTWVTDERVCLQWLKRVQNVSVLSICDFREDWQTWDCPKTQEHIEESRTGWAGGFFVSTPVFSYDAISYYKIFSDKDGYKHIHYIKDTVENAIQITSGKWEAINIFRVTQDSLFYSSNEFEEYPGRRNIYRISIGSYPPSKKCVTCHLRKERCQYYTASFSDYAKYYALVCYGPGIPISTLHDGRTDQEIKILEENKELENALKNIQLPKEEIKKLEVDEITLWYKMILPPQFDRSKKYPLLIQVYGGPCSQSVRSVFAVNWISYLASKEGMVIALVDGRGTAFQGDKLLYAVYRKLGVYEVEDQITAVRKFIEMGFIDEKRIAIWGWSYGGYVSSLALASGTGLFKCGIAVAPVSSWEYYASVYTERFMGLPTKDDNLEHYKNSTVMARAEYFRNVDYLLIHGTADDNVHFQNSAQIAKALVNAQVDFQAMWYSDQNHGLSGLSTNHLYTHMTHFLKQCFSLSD

Dipeptidyl peptidase 8 [6] = target: T1, Dipeptidyl peptidase 8; test: Inhibition of human DPP8 at 20 uM
Target sequence in this assay (Q6V1X1 whole entry, looked up): as the sequence (Q6V1X1 whole entry) above

Rattus norvegicus [7] = test: Inhibition of DPP4 in Wistar rat plasma at 10 mg/kg, po within 30 mins; type: functional; settings: 0.5 h
Summary of the method: (§2)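 Adult male Wistar rats (n = 4–6/group) given a single oral gavage of 10 mg/kg in 0.5% methyl cellulose. Tail-vein blood (25–50 µl) taken at timed points and plasma kept frozen. Plasma (10 µl) mixed with 150 µM Gly-Pro-AMC in 25 mM Tris-HCl pH 7.4, 140 mM NaCl, 10 mM KCl, 0.1% BSA. Fluorescence read at ex 390/em 460 nm. Activity in U/mL; mean ± SEM.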

Rattus norvegicus [8] = test: Inhibition of DPP4 in Wistar rat plasma at 10 mg/kg, po after 8 hrs; type: functional; summary of the method: as §2
Mus musculus = test: Reduction in glucose excursion in C57BL/6J lean mouse at 3 mg/kg, po pretreated 30 mins before glucose challenge measured after 120 mins by oral glucose tolerance test relative to control; type: functional, organism-based; design: dose 3 mg/kg
Summary of the method: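 Fasted overnight: adult male C57BL/6 mice (20–25 g, 6–8 weeks old, n = 6/group), grouped by tail-vein glucometer reading. Oral gavage of test agent in distilled water at −30 min (1, 3 or 10 mg/kg), then 3 g/kg oral glucose (400 mg/mL) at 0 min.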

Rattus norvegicus [9] = test: Inhibition of DPP4 in Wistar rat plasma at 10 mg/kg, po after 24 hrs; type: functional, organism-based; design: dose 10 mg/kg; summary of the method: as §2
[10] = Plasma clearance in rat at 5 mg/kg, iv or 10 mg/kg, po; type: ADME, organism-based
Summary of the method: (§3)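 Rat pharmacokinetics after dosing at 5 mg/kg iv and 10 mg/kg po. Parameters derived: plasma clearance, oral Cmax, oral half-life, dose-normalised oral AUC and oral bioavailability (F).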

[11] = Cmax in rat at 10 mg/kg, po; type: ADME, organism-based; design: dose 10 mg/kg, route oral; settings: in vivo; summary of the method: as §3
[12] = (§4) Oral bioavailability in rat at 10 mg/kg, po; type: ADME, organism-based; settings: in vivo; summary of the method: as §3
[13] = Half life in rat at 10 mg/kg, po; type: ADME, organism-based; design: dose 10 mg/kg, route oral; settings: in vivo; summary of the method: as §3
Rattus norvegicus [14] = test: as §4; type: ADME, organism-based; settings: in vivo; summary of the method: as §3
hERG (KCNH2) = hERG (KCNH2) (Homo sapiens, UniProt Q12809); test: Inhibition of human ERG at 10 uM
Sequence of hERG (KCNH2) (Q12809 whole entry): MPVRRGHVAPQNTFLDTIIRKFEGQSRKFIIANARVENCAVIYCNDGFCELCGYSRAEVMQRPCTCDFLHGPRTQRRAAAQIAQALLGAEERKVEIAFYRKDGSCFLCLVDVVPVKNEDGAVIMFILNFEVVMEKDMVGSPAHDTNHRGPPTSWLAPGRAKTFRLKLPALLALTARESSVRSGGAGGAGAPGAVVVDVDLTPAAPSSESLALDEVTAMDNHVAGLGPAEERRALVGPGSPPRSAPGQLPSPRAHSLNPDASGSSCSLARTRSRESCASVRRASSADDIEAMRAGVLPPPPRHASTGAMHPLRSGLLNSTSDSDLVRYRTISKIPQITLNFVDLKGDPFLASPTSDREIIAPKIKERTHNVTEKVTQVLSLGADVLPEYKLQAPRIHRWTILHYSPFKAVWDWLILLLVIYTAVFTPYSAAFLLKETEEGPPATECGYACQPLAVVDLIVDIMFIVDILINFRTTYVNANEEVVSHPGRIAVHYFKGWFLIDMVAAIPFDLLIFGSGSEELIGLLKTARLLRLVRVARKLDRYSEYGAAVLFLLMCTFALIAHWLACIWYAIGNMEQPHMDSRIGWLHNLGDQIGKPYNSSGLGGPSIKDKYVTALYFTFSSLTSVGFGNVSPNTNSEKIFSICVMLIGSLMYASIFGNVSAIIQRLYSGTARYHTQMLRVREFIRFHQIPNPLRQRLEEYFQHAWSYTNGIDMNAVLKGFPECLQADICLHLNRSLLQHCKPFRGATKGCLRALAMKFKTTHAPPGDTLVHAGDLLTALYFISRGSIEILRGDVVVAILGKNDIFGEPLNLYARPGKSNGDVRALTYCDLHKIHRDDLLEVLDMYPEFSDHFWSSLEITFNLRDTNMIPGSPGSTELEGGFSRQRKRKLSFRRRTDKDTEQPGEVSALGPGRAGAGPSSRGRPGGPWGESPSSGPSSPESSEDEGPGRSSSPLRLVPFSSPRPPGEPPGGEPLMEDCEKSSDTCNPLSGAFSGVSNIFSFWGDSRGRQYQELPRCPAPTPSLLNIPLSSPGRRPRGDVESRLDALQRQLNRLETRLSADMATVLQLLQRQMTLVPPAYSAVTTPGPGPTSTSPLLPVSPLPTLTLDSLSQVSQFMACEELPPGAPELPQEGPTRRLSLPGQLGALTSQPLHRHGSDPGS
Summary of the method: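 hERG binding; percent inhibition at a test concentration of 10 µM.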

Row | IC50 (Dipeptidyl peptidase 2) | IC50 (Dipeptidyl peptidase 8 [3]) | IC50 (Prolyl endopeptidase FAP) | SMILES | other results
1 | > 20 µM | > 20 µM | > 20 µM | COc1ccc([C@H]2C[C@@H]2NC(=O)CC(C)(C)NCC(=O)N2C[C@@H](F)C[C@H]2C#N)cc1 | half-life [1]: 5.3 h; clearance [2]: 1.2 L/h/kg; bioavailability [4]: 28%; Cmax [5]: 0.347 µg/mL
2 | > 20 µM | > 20 µM | > 20 µM | CC(C)(CC(=O)N[C@H]1C[C@@H]1c1cccc(F)c1)NCC(=O)N1CCC[C@H]1C#N | –
3 | > 20 µM | > 20 µM | > 20 µM | CC(C)(CC(=O)N[C@H]1C[C@@H]1c1cccnc1)NCC(=O)N1C[C@@H](F)C[C@H]1C#N | inhibition (Dipeptidyl peptidase 8 [6]): 17%
4 | 5.2 µM | – | > 20 µM | CC(C)(CC(=O)N[C@@H]1C[C@H]1c1cccc(Cl)c1)NCC(=O)N1C[C@@H](F)C[C@H]1C#N | –
5 | > 20 µM | > 20 µM | > 20 µM | Cc1ncsc1[C@H]1C[C@@H]1NC(=O)CC(C)(C)NCC(=O)N1C[C@@H](F)C[C@H]1C#N | inhibition in vivo at 10 mg/kg (Rattus norvegicus [7]): 60%; inhibition in vivo at 10 mg/kg (Rattus norvegicus [8]): 30%; inhibition (Dipeptidyl peptidase 8 [6]): 23%
6 | > 20 µM | > 20 µM | > 20 µM | CC(C)(CC(=O)N[C@H]1C[C@@H]1c1ccc(C(F)(F)F)cc1)NCC(=O)N1CCC[C@H]1C#N | –
7 | 16 µM | > 20 µM | > 20 µM | CC(C)(CC(=O)N[C@H]1C[C@@H]1c1ccccc1)NCC(=O)N1CCC[C@H]1C#N | –
8 | – | – | – | N[C@@H](CC(=O)N1CCn2c(nnc2C(F)(F)F)C1)Cc1cc(F)c(F)cc1F | Activity (Mus musculus): Active; Activity (Rattus norvegicus [9]): inactive
9 | > 20 µM | > 20 µM | > 20 µM | CC(C)(CC(=O)N[C@H]1C[C@@H]1c1cccc(OC(F)(F)F)c1)NCC(=O)N1CCC[C@H]1C#N | –
10 | > 20 µM | > 20 µM | > 20 µM | CC(C)(CC(=O)N[C@H]1C[C@@H]1c1cccc(C(F)(F)F)c1)NCC(=O)N1CCC[C@H]1C#N | –
11 | > 20 µM | > 20 µM | > 20 µM | CC(C)(CC(=O)N[C@H]1C[C@@H]1c1ccc(Cl)cc1)NCC(=O)N1CCC[C@H]1C#N | –
12 | > 20 µM | – | > 20 µM | CC(C)(CC(=O)N[C@H]1C[C@@H]1c1cccc(F)c1)NCC(=O)N1C[C@@H](F)C[C@H]1C#N | clearance [10]: 3.3 L/h/kg; Cmax [11]: 0.175 µg/mL; bioavailability [12]: 29%; half-life [13]: 1.2 h
13 | > 20 µM | > 20 µM | > 20 µM | CC(C)(CC(=O)N[C@H]1C[C@@H]1c1cccc(OC(F)(F)F)c1)NCC(=O)N1C[C@@H](F)C[C@H]1C#N | –
14 | > 20 µM | > 20 µM | > 20 µM | CC(C)(CC(=O)N[C@H]1C[C@@H]1c1ccc(F)c(F)c1)NCC(=O)N1CCC[C@H]1C#N | –
15 | > 20 µM | > 20 µM | > 20 µM | COc1cccc([C@H]2C[C@@H]2NC(=O)CC(C)(C)NCC(=O)N2C[C@@H](F)C[C@H]2C#N)c1 | clearance [10]: 7.44 L/h/kg; Cmax [11]: 0.898 µg/mL; F (Rattus norvegicus [14]): 194%; half-life [13]: 6.8 h
16 | 17 µM | > 20 µM | > 20 µM | CC(C)(CC(=O)N[C@@H]1C[C@H]1c1cccc(Cl)c1)NCC(=O)N1CCC[C@H]1C#N | –
17 | > 20 µM | > 20 µM | > 20 µM | CC(C)(CC(=O)N[C@H]1C[C@@H]1c1ccccc1)NCC(=O)N1C[C@@H](F)C[C@H]1C#N | –
18 | > 20 µM | > 20 µM | > 20 µM | CC(C)(CC(=O)N[C@H]1C[C@@H]1c1cc(F)cc(F)c1)NCC(=O)N1CCC[C@H]1C#N | –
19 | > 20 µM | > 20 µM | > 20 µM | CC(C)(CC(=O)N[C@H]1C[C@@H]1c1ccc(F)cc1F)NCC(=O)N1CCC[C@H]1C#N | –
20 | > 20 µM | > 20 µM | – | CCOc1cccc([C@H]2C[C@@H]2NC(=O)CC(C)(C)NCC(=O)N2C[C@@H](F)C[C@H]2C#N)c1 | –
21 | > 20 µM | > 20 µM | > 20 µM | CC(C)(CC(=O)N[C@H]1C[C@@H]1c1ccc(Cl)c(Cl)c1)NCC(=O)N1CCC[C@H]1C#N | –
22 | > 20 µM | > 20 µM | > 20 µM | CC(C)(CC(=O)N[C@H]1C[C@@H]1c1cccc(Cl)c1)NCC(=O)N1CCC[C@H]1C#N (stereo in doubt; 18k) | –
23 | > 20 µM | > 20 µM | > 20 µM | CC(C)(CC(=O)N[C@H]1C[C@@H]1c1cccc(Cl)c1)NCC(=O)N1CCC[C@H]1C#N (stereo in doubt; 22) | –
24 | > 20 µM | > 20 µM | > 20 µM | CC(C)(CC(=O)N[C@H]1C[C@@H]1c1ccc(F)cc1)NCC(=O)N1CCC[C@H]1C#N | –
25 | 0.59 µM | – | – | CC(C)(CC(=O)N[C@H]1C[C@@H]1c1cccc(Cl)c1)NCC(=O)N1CC(F)(F)C[C@H]1C#N | half-life [1]: 3.2 h; clearance [2]: 11.3 L/h/kg; bioavailability [4]: 53%; inhibition at 10 µM (hERG (KCNH2)): 15%; Cmax [5]: 0.454 µg/mL
26 | > 20 µM | > 20 µM | > 20 µM | COc1ccc([C@H]2C[C@@H]2NC(=O)CC(C)(C)NCC(=O)N2CCC[C@H]2C#N)cc1OC | –
